{"data": "Assay results gathered from unrelated publications", "MMP13": "Collagenase 3 (MMP13, Homo sapiens, UniProt P45452)", "CHRM1": "Muscarinic acetylcholine receptor M1 (CHRM1, Homo sapiens, UniProt P11229)", "LNPEP": "Leucyl-cystinyl aminopeptidase (LNPEP, Homo sapiens, UniProt Q9UIQ6)", "SLCO1B1": "Solute carrier organic anion transporter family member 1B1 (SLCO1B1, Homo sapiens, UniProt Q9Y6L6)", "CYP3A4": "Cytochrome P450 3A4 (CYP3A4, Homo sapiens, UniProt P08684)", "note": "Compare with care: the assays were run in different laboratories."}
{"Compound": "Cc1noc(-c2cc3cc(-c4nc(C(=O)NCc5ccc(=O)[nH]c5)[nH]c4C)ccc3[nH]2)n1", "target": "MMP13", "assay": "enzyme activity, inhibitor, FRET", "IC50 [µM]": 0.00033}
{"Compound": "CN1CCN(c2ccc(Nc3ncc4cc(C#N)c(=O)n(C5CCCC5)c4n3)cc2)CC1", "target": "Calcium/calmodulin-dependent protein kinase type II subunit gamma (CAMK2G, Homo sapiens, UniProt Q13555)", "assay": "enzyme activity, inhibitor", "IC50 [µM]": 3.87}
{"Compound": "Nc1ncnc2c1ncn2[C@@H]1O[C@H](CN(CC[C@H](N)C(=O)O)Cc2ccc3ccccc3c2)[C@@H](O)[C@H]1O", "target": "Histone-lysine N-methyltransferase NSD2 (NSD2, Homo sapiens, UniProt O96028)", "assay": "enzyme activity, inhibitor", "IC50 [µM]": "> 50"}
{"Compound": "CCn1c(-c2nc3ccc(C(=O)N4CCCC(N)C4)cc3n2C)cc2ccccc21 (centres unmarked)", "target": "CHRM1", "assay": "calcium signal, antagonist, fluorescence", "IC50 [µM]": "> 15.8"}
{"Compound": "C[N+]1(C)CCC(OC(=O)C(c2ccccc2)c2ccccc2)CC1", "target": "CHRM1", "assay": "ligand displacement, radioligand", "IC50 [µM]": 0.00364}
{"Compound": "CC/C=C\\C/C=C\\C/C=C\\C/C=C\\C/C=C\\CCCC(=O)O", "target": "DNA polymerase delta catalytic subunit (POLD1, Homo sapiens, UniProt P28340)", "assay": "enzyme activity, inhibitor", "IC50 [µM]": 39.2}
{"Compound": "O=S(=O)(Nc1cccc(-c2nnn[nH]2)c1)c1cc(Br)c(Cl)s1", "target": "LNPEP", "assay": "enzyme activity, inhibitor, fluorescence", "IC50 [µM]": 1.1}
{"Compound": "O=C(O[C@H]1[C@@H]2C=CO[C@@H](O[C@@H]3O[C@H](CO)[C@@H](O)[C@H](O)[C@H]3O)[C@@H]2[C@@]2(CO)O[C@@H]12)c1ccc(O)cc1", "target": "SLCO1B1", "assay": "transporter uptake, inhibitor, radiometric", "test system": "HEK293", "setting": "10 min", "IC50 [µM]": 200}
{"Compound": "N[C@@H](CC(=O)N1CCN(C(c2ccc(F)cc2)c2ccc(F)cc2)CC1)C(=O)N1Cc2ccccc2C1", "target": "Lysosomal Pro-X carboxypeptidase (PRCP, Homo sapiens, UniProt P42785)", "assay": "enzyme activity, inhibitor", "IC50 [µM]": 8.43}
{"Compound": "O=S(=O)(Nc1cccc(-c2nnn[nH]2)c1)c1ccc(Cl)c(Cl)c1Cl", "target": "LNPEP", "assay": "enzyme activity, inhibitor, fluorescence", "IC50 [µM]": 1.2}
{"Compound": "Nc1nc(N)c2nc(CNc3cccc4ccccc34)cnc2n1", "target": "CYP3A4", "assay": "enzyme activity, inhibitor, luciferase", "IC50 [µM]": 66.1}
{"Compound": "Cc1noc(-c2cc3cc(-c4nc(C(=O)NCc5ccccn5)[nH]c4C)ccc3[nH]2)n1", "target": "MMP13", "assay": "enzyme activity, inhibitor, FRET", "IC50 [µM]": 0.0031}
{"Compound": "CCOC(=O)[C@H](CCc1ccccc1)N[C@@H](C)C(=O)N1[C@H](C(=O)O)C[C@@H]2CCC[C@@H]21", "target": "SLCO1B1", "assay": "transporter uptake, inhibitor, fluorescence", "test system": "CHO", "setting": "30 min, pH 7.4", "IC50 [µM]": 4}
{"Compound": "CCCC[C@H](NC(=O)C1CN(C)C1)c1ncc(-c2cc3ccccc3nc2OC)[nH]1", "target": "Histone deacetylase 11 (HDAC11, Homo sapiens, UniProt Q96DB2)", "assay": "enzyme activity, inhibitor", "IC50 [µM]": "> 30"}
{"Compound": "Cc1noc(-c2cc3cc(-c4nc(C(=O)NCc5ccccc5)[nH]c4C)ccc3[nH]2)n1", "target": "MMP13", "assay": "enzyme activity, inhibitor, FRET", "IC50 [µM]": 0.0023}
{"Compound": "O=C(NCCN1CCCC1)c1cc(-c2ccc(CN3CCOCC3)cc2)nc2ccc(F)cc12", "target": "CYP3A4", "assay": "enzyme activity, inhibitor", "test system": "human, liver microsomes", "IC50 [µM]": "> 100"}
{"Compound": "Cc1ncsc1-c1ccc(CNC(=O)[C@@H]2C[C@H](O)CN2C(=O)[C@@H](NC(=O)C2(F)CC2)C(C)(C)C)c(OCCOc2ccc(CN3CCN(c4cc(-c5ccccc5O)nnc4N)CC3)cc2)c1", "target": "Protein polybromo-1, bromodomain (PBRM1, Homo sapiens, UniProt Q86U86)", "assay": "cell-free assay, TR-FRET", "IC50 [µM]": 0.51}
{"Compound": "COC(=O)c1nc(N)n(C(=O)c2ccc(C(C)(C)C)cc2)n1", "target": "Coagulation factor XII (F12, Homo sapiens, UniProt P00748)", "assay": "enzyme activity, inhibitor, absorbance", "IC50 [µM]": "~0.11"}
{"Compound": "O=S(=O)(Nc1cccc(-c2nnn[nH]2)c1)c1cc(C(F)(F)F)ccc1C(F)(F)F", "target": "LNPEP", "assay": "enzyme activity, inhibitor, fluorescence", "IC50 [µM]": 0.8}
{"Compound": "CC(C)C(NC(=O)c1ccco1)C(=O)NCC(c1ccco1)N1CCCCC1 (centres unmarked)", "target": "Cruzipain (Trypanosoma cruzi, UniProt P25779)", "assay": "enzyme activity, inhibitor", "IC50 [µM]": 14}
{"Compound": "CO[C@H]1/C=C/O[C@@]2(C)Oc3c(C)c(O)c4c(O)c(c(/C=N/N5CCN(C)CC5)c(O)c4c3C2=O)NC(=O)/C(C)=C\\C=C\\[C@H](C)[C@H](O)[C@@H](C)[C@@H](O)[C@@H](C)[C@H](OC(C)=O)[C@@H]1C", "target": "SLCO1B1", "assay": "transporter uptake, inhibitor, fluorescence", "test system": "CHO", "setting": "30 min, pH 7.4", "IC50 [µM]": 1.3}
{"Compound": "O=S(=O)(Nc1cccc(-c2nnn[nH]2)c1)c1ccc(Br)cc1F", "target": "LNPEP", "assay": "enzyme activity, inhibitor, fluorescence", "IC50 [µM]": 5.5}
{"Compound": "CC(C)c1cc(NC(=O)Nc2ccc(F)c(F)c2)n(-c2ccccc2)n1", "target": "Kir3.1/Kir3.4 (Homo sapiens, UniProt P48544+P48549)", "assay": "enzyme activity in cells, inhibitor", "IC50 [µM]": 4.1}
